# In the library only some 2.6% were active in any assay of this set; here they are far more common.
# FGF22 binding: binders of recombinant human FGF22 by thermal shift; AID 651658; SYPRO orange fluorescence; percent of sucrose octasulfate shift, DMSO zero; activity (Tm shift, normalised), % at 9.99 µM; hit rate 1.5% among 340,000; Q9HCT0;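 active means mean Tm shift, scaled 0 neutral to 100 positive control, at about 1.3% or above, every replicate too, limit read from the data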
# Target sequence (Q9HCT0 whole entry, looked up): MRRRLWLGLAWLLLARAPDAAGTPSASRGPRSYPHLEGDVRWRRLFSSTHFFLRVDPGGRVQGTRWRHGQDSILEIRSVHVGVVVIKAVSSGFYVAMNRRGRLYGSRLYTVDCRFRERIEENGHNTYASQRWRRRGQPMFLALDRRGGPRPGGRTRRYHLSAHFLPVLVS
# SIRT5 block: inhibitors of human sirtuin-5 desuccinylase. Q9NXA8. Purified SirT5, succinyl-peptide AMC, trypsin-coupled fluorescence. inhibition, % at 15 µM. hit rate 1.1% among 330,000. AID 652115; in the data active means inhibition above about 15%
# UCH37 DUB inh: blocks the human deubiquitinase UCH37; Q9Y5K5; purified proteasome/UCH37, Ub-AMC cleavage fluorescence; inhibition, % (test concentration not listed); hit rate 0.33% among 330,000; AID 588478;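 active means mean inhibition over replicate wells above about 20%, limit read from the data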;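 further: 0% = compound-free wells with enzyme and 100% = wells lacking proteasome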
#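 Schedule: 30 min plus 25 min, room temperature / Material: human UCH37 within purified proteasomes / Technique: AMC fluorescence intensity at 355/460 nm / Buffer or medium: pH 7.4 Tris-HCl (50 mM) with ovalbumin, ATP-MgCl2, DTT / Controls: wells without proteasome as full block, compound-free enzyme plus substrate as uninhibited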
# CASP6 VEID inh: inhibitors of human caspase-6; purified caspase-6, Z-VEID-R110 cleavage fluorescence; inhibition, % at 12.5 µM; hit rate 0.53% among 350,000; AID 686996;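 active means mean inhibition across replicates at least about 35%, with every replicate also reaching that limit, limit read from the data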;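 further: 0% = median of neutral control wells and 100% = no fluorescence left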
# NSD2 HMT inh: NSD2 (human) methyltransferase inhibition | hit rate 0.54% among 310,000 | O96028 | NSD2 peptide methylation, AlphaScreen, 120 min | inhibition, % at 12.5 µM; in the data active means inhibition above about 50%
# * hit, by the source's call; . = no result given; ! = not active in a repeat.
SMILES,FGF22 binding,SIRT5 block,UCH37 DUB inh,CASP6 VEID inh,NSD2 HMT inh
CCc1ccc(C(=O)COC(=O)C(CCSC)NC(=O)c2ccccc2)cc1 (configuration not stated),44*,-3,5,-1,-3
O=C(C[C@@H]1C=C[C@H](NC(=O)CC2CC2)[C@@H](CO)O1)NCc1ccc(-c2ccccc2)cc1,0,2,.,1,.
C[C@@H]1CN([C@@H](C)CO)C(=O)c2cc(NS(=O)(=O)c3ccc(Cl)cc3)ccc2O[C@@H](C)CCCCO[C@H]1CN(C)S(=O)(=O)c1cn(C)cn1,1.4*,-2,.,1,.
Cc1cc(C)n(C(=O)CCCn2cc([N+](=O)[O-])cn2)n1,43*,0,1,-3,-4
O=C(NCC1CCCO1)c1ccc(C=NO)nc1 (configuration not stated),.,.,6,.,.
Cc1ccc(NCC(=O)NN=Cc2ccc(C(=O)O)cc2)cc1,.,.,3,.,.
Cc1cccc(NC(=O)Nc2ccc(Cl)cc2)n1,0,-1,-1,-1,-5
CSc1nc(NCCCN(C)C)c2c3c(sc2n1)CN(C)CC3,0,-14,.,-30,6
Cc1cc2occ(CC(=O)NC3CCCc4ccccc43)c2cc1C (configuration not stated),43*,-2,-2,-2,0
C[C@H]1CN([C@@H](C)CO)C(=O)c2cc(NC(=O)Nc3ccc4c(c3)OCO4)ccc2O[C@H]1CN(C)C(=O)Nc1ccc2c(c1)OCO2,-1,16*,.,-4,.
C[C@@H]1CCCCO[C@@H](CN(C)Cc2ccc(C(F)(F)F)cc2)[C@@H](C)CN([C@@H](C)CO)C(=O)c2cc(NS(=O)(=O)c3cccs3)ccc2O1,0,19*,.,-2,.
COc1ccc(C(=O)Nc2ccc3c(c2)C(=O)N(C)C[C@@H](OC)[C@H](C)CN(C)[C@H](C)CO3)cc1,0,2,.,-3,.
C[C@@H]1CN([C@H](C)CO)C(=O)CCCn2nncc2CO[C@H]1CN(C)Cc1cccnc1,0,17*!,.,-9,.
Cc1cc(C)nc(-n2ncc3c2CCCC3=O)n1,43*,0,1,2,0
O=C(Nc1nccs1)[C@H]1[C@H](CO)[C@H]2Cn3c(cccc3=O)[C@@H]1N2C(=O)C1CCCC1,0,-4,.,-3,.
CCOC(=O)COc1cc(Br)c(C=NNc2ccccc2)cc1OC,.,.,-39,.,.
CCC/C(O)=C1\C(=O)CC(c2ccccc2)CC1=NCCc1c(C)[nH]c2ccccc12 (configuration not stated),0,-1,4,-2,.
Cc1ccc(C2c3c(C)nn(-c4ccc([N+](=O)[O-])cc4)c3N=C3C(=O)Nc4ccccc4N32)cc1 (configuration not stated),.,.,5,.,.
O=C(NN=Cc1ccsc1)c1ccccn1,.,.,6,.,.
CN1C(=O)c2cc(NC(=O)c3cccs3)ccc2OC[C@H]2O[C@H](CC(=O)N3CCOCC3)CC[C@@H]21,0,17*,.,4,.
COC(=O)C[C@@H]1CC[C@H]2[C@H](COc3ccc(NC(=O)c4ccc(F)c(F)c4)cc3C(=O)N2C)O1,0,-4,.,1,.
O=c1[nH]c(CN2CCN(S(=O)(=O)/C=C/c3ccccc3)CC2)nc2ccccc12,43,16*,4,0,.
CCOC(=O)/C(C)=N/NC(=O)c1cccc([N+](=O)[O-])c1,44*,1,.,-3,1
CC(=O)Nc1ccc2c(c1)C(=O)N(C)[C@H]1CC[C@@H](CC(=O)NCCCN3CCOCC3)O[C@@H]1CO2,0,-4,.,1,.
Cc1ccc(C(=O)c2coc3cc([N+](=O)[O-])c(O)c([N+](=O)[O-])c23)cc1,0,1,15,48*,35
SMILES,FGF22 binding,SIRT5 block,UCH37 DUB inh,CASP6 VEID inh,NSD2 HMT inh
COc1ccc(C(NC(=O)C2C3C=CC(C3)C2C(=O)O)c2ccccc2)cc1 (configuration not stated),52*,1,2,1,2
C/C=C/c1cnc2c(c1)C(=O)N([C@@H](C)CO)C[C@H](C)[C@H](CN(C)C(=O)c1cnccn1)O2,0,0,.,-1,.
CN1CCCN(Cc2nc(-c3cccc(C(F)(F)F)c3)no2)CC1,43*,3,3,-6,-1
CCOc1ccc(N2CC(C(=O)Nc3nnc(Cc4ccc(OC)cc4)s3)CC2=O)cc1 (configuration not stated),0,-1,1,21,7
CC(=O)C1=C(O)C(=O)N(Cc2cccnc2)C1c1ccc(C(C)C)cc1 (configuration not stated),43*,-1,.,-3,4
COc1cc(/C=C2/C(=O)NN(c3ccc(Cl)cc3)C2=O)cc(Br)c1O,1,8,12,81*,28
COc1cccc(NC(=O)N[C@@H]2C=C[C@H](CC(=O)N3CCN(C)CC3)O[C@@H]2CO)c1,.,-8,.,-1,.

# High-throughput results from PubChem.
